{"source": "ChEMBL document CHEMBL4261598", "about": "“Synthesis of novel mono and bis nitric oxide donors with high cytocompatibility and release activity” (Bioorg Med Chem Lett, 2018)", "key": {"VSMC [1]": {"test_system": "VSMC", "assay": "Induction of NO release in human VSMC assessed as intracellular S-nitrosothiol level at 50 uM after 1 hr by fluorimetric method", "assay_type": "functional", "procedure,_shortened": "(§1)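 HVSMC seeded in 6-well plates 48 h before, then incubated 1 h at 37°C with compound (mono-amidoximes and GSNO reference 100 µM, bis-amidoxime 50 µM); controls PBS with 0.1% DMSO. Cells washed and lysed, then RSNO and nitrite quantified immediately by fluorometric 2,3-diaminonaphthalene/N2O3 assay giving naphthotriazole (ex 375, em 415 nm). Mean ± SEM, three independent experiments.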"}, "VSMC [2]": {"test_system": "VSMC", "assay": "(§2) Cytotoxicity against human VSMC assessed as cell viability at 100 uM after 24 hrs by MTT assay", "assay_type": "cell-based", "settings": "vsmc, 24 h, 100 µM", "procedure,_shortened": "(§3)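 Human vascular smooth muscle cells incubated 24 h with amidoximes over 0.001 to 100 µM; viability measured (method in Supporting Information). Mean ± SEM of three to four tests, two-way ANOVA.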"}, "Liver": {"test_system": "Liver", "assay": "Induction of NO release in rat liver microsomes assessed as nitrite levels after 10 mins in presence of NADPH and dioxygen by Griess assay", "assay_type": "functional", "settings": "microsome", "procedure,_shortened": "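Amidoximes incubated 10 min with rat liver microsomes and NADPH; supernatant nitrite quantified by Griess assay, expressed as nmol NO2-/mg P450. Background from controls lacking microsomes, amidoxime or NADPH, or with parent nitrile, was subtracted. 4-Chlorobenzamidoxime served as reference. Mean ± SEM of three to five independent experiments.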"}, "VSMC [3]": {"test_system": "VSMC", "assay": "Induction of NO release in human VSMC assessed as intracellular S-nitrosothiol level at 100 uM after 1 hr by fluorimetric method", "assay_type": "functional", "procedure,_shortened": "as §1"}, "[4]": {"assay": "as §2", "assay_type": "cell-based", "settings": "VSMC cells, read-out: Activity", "procedure,_shortened": "as §3"}}, "note": "Active and inactive are the calls of the source. The calls are words filed in the database; no cut-off is given here."}
{"smiles": "N/C(CCCCOc1ccc(/C(N)=N/O)cc1)=N\\O", "values": [{"measurement": "Activity", "setting": "VSMC [1]", "result": 0.17, "unit": "µM"}, {"measurement": "Activity", "setting": "VSMC [2]", "result": "Non-Toxic"}, {"measurement": "Activity", "setting": "Liver", "result": "Active"}]}
{"smiles": "N/C(CCCCOc1ccccc1)=N\\O", "values": [{"measurement": "Activity", "setting": "VSMC [2]", "result": "Non-Toxic"}, {"measurement": "Activity", "setting": "Liver", "result": "Active"}]}
{"smiles": "COc1ccc(C(=N)NO)cc1", "values": [{"measurement": "Activity", "setting": "VSMC [3]", "result": 0.21, "unit": "µM"}, {"measurement": "Activity", "setting": "VSMC [2]", "result": "Non-Toxic"}, {"measurement": "Activity", "setting": "Liver", "result": 1.5, "unit": "nmol/mg"}]}
{"smiles": "N/C(=N\\O)c1ccc(O)cc1", "values": [{"measurement": "Activity", "setting": "VSMC [3]", "result": 0.2, "unit": "µM"}, {"measurement": "viability at 24 h, 100 µM", "setting": "[4]", "result": 74.7, "unit": "%"}, {"measurement": "Activity", "setting": "Liver", "result": 2.4, "unit": "nmol/mg"}]}
{"smiles": "N[C@@H](CCC(=O)N[C@@H](CSN=O)C(=O)NCC(=O)O)C(=O)O", "values": [{"measurement": "Activity", "setting": "VSMC [3]", "result": "Active"}]}
{"smiles": "N/C(=N\\O)c1ccc(Cl)cc1", "values": [{"measurement": "Activity", "setting": "VSMC [3]", "result": 0.03, "unit": "µM"}, {"measurement": "Activity", "setting": "Liver", "result": 1.3, "unit": "nmol/mg"}]}
